Assay results reported in ChEMBL document CHEMBL3992541, “Combined treatment with zingerone and its novel derivative synergistically inhibits TGF-β1 induced epithelial-mesenchymal transition, migration and invasion of human hepatocellular carcinoma cells” (2017).
The source made the active and inactive calls. The calls are words filed in the database; no cut-off is given here.

Assays:
SNU-182 [1] = experiment: Growth inhibition of human SNU182 cells at <50 uM after 48 hrs by CCK8 assay; type: functional, cell-based
SNU-182 [2] = experiment: Inhibition of TGFbeta1-induced epithelial-mesenchymal transition in human SNU182 cells assessed as reduction in mesenchymal phenotype preincubated for 2 hrs followed by TGFbeta1 addition measured after 48 hrs in presence of (E)-1-(9-Ethyl-9H-carbazol-3-yl)-5-(4-hydroxy-3-methoxyphenyl)pent-1-en-3-one; type: functional, cell-based
Procedure, shortened: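 Cells preincubated 2 h in serum-free medium with the mixture (20 and 40 µM), then treated with TGF-β1 5 ng/ml for 48 h. Morphology (spindle-like, elongated shape, scattering) assessed by microscopy.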

SNU-182 [3] = experiment: Inhibition of TGFbeta1-induced epithelial-mesenchymal transition in human SNU182 cells assessed as reduction in MMP2 mRNA expression at 40 uM preincubated for 2 hrs followed by TGFbeta1 addition measured after 48 hrs by qRT-PCR method; type: functional, cell-based
Procedure, shortened: (§1)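 SNU182 cells pretreated 2 h with single agents (12.5 or 40 µM) or the mixture (20 or 40 µM), then TGF-β 5 ng/ml for 48 h. MMP-2 and MMP-9 mRNA measured by RT-PCR with densitometry and by qRT-PCR, fold change by the 2^-ΔΔCt method. Mean±SD of triplicates.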

[4] = target: T1, Mitogen-activated protein kinase; ERK1/ERK2 (Homo sapiens) (UniProt P27361+P28482); experiment: Inhibition of TGFbeta1-induced p44/42 MAPK phosphorylation in human SNU182 cells measured after 48 hrs in presence of (E)-1-(9-Ethyl-9H-carbazol-3-yl)-5-(4-hydroxy-3-methoxyphenyl)pent-1-en-3-one by Western blot method; type: cell-based
Procedure, shortened: (§2)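 SNU182 cells incubated 48 h with TGF-β1 5 ng/ml alone or together with the mixture at 20 and 40 µM, then lysed. Phospho-p42/44 MAPK detected by Western blot, with total p42/44 MAPK as loading control.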

SNU-182 [5] = experiment: Growth inhibition of human SNU182 cells at <50 uM in presence of zingerone after 48 hrs by CCK8 assay; type: functional, cell-based
SNU-182 [6] = experiment: Growth inhibition of human SNU182 cells assessed as cell survival at 12.5 uM after 48 hrs by CCK8 assay relative to control; type: functional; details: SNU-182, 48 h, read-out: Survival
Procedure, shortened: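 SNU182 human hepatocellular carcinoma cells were exposed to compound at 6.25, 12.5, 25, 50 and 100 µM in serum-free DMEM for 48 h. Viability was read by CCK-8, where WST-8 is reduced by cellular dehydrogenases to a soluble formazan, and expressed as survival relative to vehicle control. Values are mean±SD of triplicates.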

SNU-182 [7] = experiment: Inhibition of TGFbeta1-induced epithelial-mesenchymal transition in human SNU182 cells assessed as reduction in downregulation of E-cadherin expression at 12.5 uM preincubated for 2 hrs followed by TGFbeta1 addition measured after 48 hrs by Western blot method; type: functional, cell-based
Procedure, shortened: (§3)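 SNU182 cells pretreated 2 h with single agents (12.5 or 40 µM) or the mixture (20 and 40 µM), then stimulated with TGF-β1 5 ng/ml for 48 h. E-cadherin and Snail protein detected by Western blot, with GAPDH as loading control.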

SNU-182 [8] = experiment: Inhibition of TGFbeta1-induced epithelial-mesenchymal transition in human SNU182 cells assessed as reduction in upregulation of Snail expression preincubated for 2 hrs followed by TGFbeta1 addition measured after 48 hrs in presence of zingerone by Western blot method; type: functional, cell-based; procedure, shortened: as §3
SNU-182 [9] = experiment: Inhibition of TGFbeta1-induced epithelial-mesenchymal transition in human SNU182 cells assessed as reduction in upregulation of N-cadherin expression preincubated for 2 hrs followed by TGFbeta1 addition measured after 48 hrs in presence of zingerone by Western blot method; type: functional, cell-based
Procedure, shortened: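 Pretreatment of SNU182 cells with the mixture at 20 and 40 µM for 2 h in serum-free medium, followed by TGF-β1 5 ng/ml for 48 h. N-cadherin and Snail detected by Western blot against GAPDH.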

[10] = target: Mothers against decapentaplegic homolog 2 (Homo sapiens) (UniProt Q15796); experiment: Inhibition of TGFbeta1-induced SMAD2 phosphorylation in human SNU182 cells at 20 to 40 uM preincubated for 2 hrs followed by TGFbeta1 addition measured after 48 hrs in presence of zingerone by Western blot method; type: cell-based
Procedure, shortened: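 SNU182 cells given the mixture (20 and 40 µM) for 2 h, then TGF-β1 5 ng/ml for 48 h. Smad2/3 phosphorylation by Western blot, with total Smad2/3 as loading control.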

SNU-182 [11] = experiment: Inhibition of TGFbeta1-induced epithelial-mesenchymal transition in human SNU182 cells assessed as reduction in MMP9 mRNA expression at 12.5 uM preincubated for 2 hrs followed by TGFbeta1 addition measured after 48 hrs by qRT-PCR method; type: functional, cell-based; procedure, shortened: as §1
Homo sapiens = organism: Homo sapiens; experiment: Inhibition of TGFbeta1-induced NF-kB nuclear translocation in human SNU182 cells preincubated for 2 hrs followed by TGFbeta1 addition measured after 12 hrs in presence of zingerone by Western blot method; type: cell-based
Procedure, shortened: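 Mixture added to SNU182 cells for 2 h before TGF-β1 for 12 h. Cytosolic and nuclear fractions analysed by Western blot for NF-κB, with COX4 as cytosolic and Lamin B1 as nuclear marker.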

[12] = target: T1, Mitogen-activated protein kinase; ERK1/ERK2 (Homo sapiens); experiment: Inhibition of TGFbeta1-induced p44/42 MAPK phosphorylation in human SNU182 cells measured after 48 hrs in presence of zingerone by Western blot method; type: cell-based; procedure, shortened: as §2
[13] = target: Transcription factor Jun (Homo sapiens) (UniProt P05412); experiment: Inhibition of TGFbeta1-induced AP-1 binding activity in human SNU182 cells at 20 to 40 uM measured after 48 hrs in presence of zingerone by luciferase reporter gene assay; type: cell-based
Procedure, shortened: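 SNU182 transfected with pGL4.44-AP-1-RE-Luc or empty pGL4.44, pretreated with the mixture (20 and 40 µM), then stimulated with TGF-β1 or DMSO. Luciferase reporter activity read. Mean±SD of triplicates.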

T1 sequence (P27361 whole entry, looked up): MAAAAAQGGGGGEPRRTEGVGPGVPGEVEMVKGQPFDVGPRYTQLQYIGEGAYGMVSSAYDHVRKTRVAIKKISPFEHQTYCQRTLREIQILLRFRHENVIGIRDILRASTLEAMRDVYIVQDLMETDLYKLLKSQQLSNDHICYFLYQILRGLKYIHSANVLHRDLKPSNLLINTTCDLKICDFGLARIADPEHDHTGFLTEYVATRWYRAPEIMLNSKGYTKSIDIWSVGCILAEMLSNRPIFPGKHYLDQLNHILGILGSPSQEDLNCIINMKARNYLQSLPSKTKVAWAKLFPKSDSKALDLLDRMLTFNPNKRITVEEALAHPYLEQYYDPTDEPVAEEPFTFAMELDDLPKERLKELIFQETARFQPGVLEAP
T1 sequence (P28482 whole entry, looked up): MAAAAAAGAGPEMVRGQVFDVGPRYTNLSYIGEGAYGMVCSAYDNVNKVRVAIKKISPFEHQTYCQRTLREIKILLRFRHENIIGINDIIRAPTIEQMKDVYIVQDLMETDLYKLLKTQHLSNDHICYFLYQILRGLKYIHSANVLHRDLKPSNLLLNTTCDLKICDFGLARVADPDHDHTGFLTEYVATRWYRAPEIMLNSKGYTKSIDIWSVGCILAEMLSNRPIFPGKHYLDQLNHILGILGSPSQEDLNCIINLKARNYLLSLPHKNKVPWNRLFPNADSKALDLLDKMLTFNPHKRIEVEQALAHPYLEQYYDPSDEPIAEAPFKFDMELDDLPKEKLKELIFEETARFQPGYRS
Mothers against decapentaplegic homolog 2 (Homo sapiens), sequence (Q15796 whole entry): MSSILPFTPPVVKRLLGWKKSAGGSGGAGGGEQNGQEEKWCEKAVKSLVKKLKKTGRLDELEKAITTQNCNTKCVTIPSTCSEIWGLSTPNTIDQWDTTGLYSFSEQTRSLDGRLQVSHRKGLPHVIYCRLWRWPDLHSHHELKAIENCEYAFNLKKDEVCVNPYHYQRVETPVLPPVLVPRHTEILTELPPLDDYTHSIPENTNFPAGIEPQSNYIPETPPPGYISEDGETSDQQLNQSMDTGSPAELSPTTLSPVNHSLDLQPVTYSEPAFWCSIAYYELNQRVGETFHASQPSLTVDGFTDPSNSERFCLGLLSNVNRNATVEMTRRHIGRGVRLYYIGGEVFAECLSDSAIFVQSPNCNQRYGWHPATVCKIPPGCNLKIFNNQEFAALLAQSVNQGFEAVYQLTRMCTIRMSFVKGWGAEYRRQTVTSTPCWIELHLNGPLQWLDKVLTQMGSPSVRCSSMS
Transcription factor Jun (Homo sapiens), sequence (P05412 whole entry): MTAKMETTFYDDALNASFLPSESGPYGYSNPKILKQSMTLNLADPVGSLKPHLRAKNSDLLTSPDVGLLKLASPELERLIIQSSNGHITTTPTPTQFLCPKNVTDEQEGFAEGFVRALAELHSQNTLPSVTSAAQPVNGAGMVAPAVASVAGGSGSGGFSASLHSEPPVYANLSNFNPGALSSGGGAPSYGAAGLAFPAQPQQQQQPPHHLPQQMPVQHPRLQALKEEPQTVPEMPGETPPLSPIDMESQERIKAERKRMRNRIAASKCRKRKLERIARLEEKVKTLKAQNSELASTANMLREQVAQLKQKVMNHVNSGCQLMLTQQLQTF

SMILES	growth inhibition (GI) (SNU-182 [1])	inhibition (SNU-182 [2])	inhibition (SNU-182 [3])	inhibition [4]	growth inhibition (GI) (SNU-182 [5])	viability at 12.5 µM (SNU-182 [6])	inhibition (SNU-182 [7])	inhibition (SNU-182 [8])	inhibition (SNU-182 [9])	inhibition [10]	inhibition (SNU-182 [11])	inhibition (Homo sapiens)	inhibition [12]	inhibition [13]
COc1cc(CCC(C)=O)ccc1O	inactive	Dose-dependent effect	inactive	Dose-dependent effect										
CCn1c2ccccc2c2cc(/C=C/C(=O)CCc3ccc(O)c(OC)c3)ccc21					inactive	> 90%	inactive	Dose-dependent effect	Dose-dependent effect	Active	inactive	Dose-dependent effect	Dose-dependent effect	Active
